Key:
[1] = Inhibition of AMP-activated Protein Kinase at 500 nM; parameters: scale not given: the % may be the effect or the level left
Method in brief: (§1)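 Panel profiling of isolated kinases with inhibitor at 100 nM and 500 nM. […] Remaining kinase activity is expressed as % of control and is the mean of duplicate assays.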

[2] = molecular target: Tyrosine-protein kinase SYK (Homo sapiens) (UniProt P43405); assay: Inhibition of Syk protein tyrosine kinase at 500 nM; parameters: scale not given: the % may be the effect or the level left
Method in brief: (§2)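 Panel of 39 kinases, each tested at 100 and 500 nM inhibitor. […] Activity is expressed as % of control and is the mean of duplicate assays.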

[3] = molecular target: Proto-oncogene tyrosine-protein kinase Src (Homo sapiens) (UniProt P12931); assay: Inhibition of c-Src protein tyrosine kinase at 100 nM; parameters: scale not given: the % may be the effect or the level left; method in brief: as §2
Proto-oncogene tyrosine-protein kinase Src (Homo sapiens), sequence (P12931 2-536 limits assumed): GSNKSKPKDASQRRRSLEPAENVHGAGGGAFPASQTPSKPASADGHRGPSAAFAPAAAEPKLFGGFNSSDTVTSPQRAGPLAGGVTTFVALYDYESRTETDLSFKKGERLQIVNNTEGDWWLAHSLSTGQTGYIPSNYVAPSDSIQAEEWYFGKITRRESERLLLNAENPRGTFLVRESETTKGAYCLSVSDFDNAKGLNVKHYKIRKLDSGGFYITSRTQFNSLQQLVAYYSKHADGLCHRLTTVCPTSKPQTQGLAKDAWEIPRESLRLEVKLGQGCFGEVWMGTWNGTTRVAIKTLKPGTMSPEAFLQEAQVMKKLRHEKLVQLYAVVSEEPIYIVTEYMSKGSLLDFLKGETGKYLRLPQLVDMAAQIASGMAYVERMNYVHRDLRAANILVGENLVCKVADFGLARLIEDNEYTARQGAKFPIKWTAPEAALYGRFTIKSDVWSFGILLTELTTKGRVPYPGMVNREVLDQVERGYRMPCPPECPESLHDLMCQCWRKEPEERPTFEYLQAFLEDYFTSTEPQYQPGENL

[4] = molecular target: Protein kinase C theta type (Homo sapiens) (UniProt Q04759); assay: Inhibition of Protein kinase C theta at 500 nM; parameters: scale not given: the % may be the effect or the level left; method in brief: as §2
[5] = molecular target: RAC-alpha serine/threonine-protein kinase (Homo sapiens, UniProt P31749); assay: Inhibition of Protein kinase B, Akt-1
[6] = molecular target: Cyclin-dependent kinase 2/cyclin A (Homo sapiens) (UniProt P24941+P20248+P78396); assay: Inhibition of Cyclin A-cyclin-dependent kinase 2 at 500 nM; assay type: protein-complex assay; parameters: scale not given: the % may be the effect or the level left; method in brief: as §1
[7] = molecular target: Protein kinase C beta type (Homo sapiens) (UniProt P05771); assay: Inhibition of Protein kinase C beta 2 at 500 nM; parameters: scale not given: the % may be the effect or the level left; method in brief: as §1
[8] = molecular target: MAP kinase-activated protein kinase 5 (Homo sapiens) (UniProt Q8IW41); assay: Inhibition of Protein kinase PRAK at 100 nM; parameters: scale not given: the % may be the effect or the level left; method in brief: as §2
MAP kinase-activated protein kinase 5 (Homo sapiens), sequence (Q8IW41 whole entry): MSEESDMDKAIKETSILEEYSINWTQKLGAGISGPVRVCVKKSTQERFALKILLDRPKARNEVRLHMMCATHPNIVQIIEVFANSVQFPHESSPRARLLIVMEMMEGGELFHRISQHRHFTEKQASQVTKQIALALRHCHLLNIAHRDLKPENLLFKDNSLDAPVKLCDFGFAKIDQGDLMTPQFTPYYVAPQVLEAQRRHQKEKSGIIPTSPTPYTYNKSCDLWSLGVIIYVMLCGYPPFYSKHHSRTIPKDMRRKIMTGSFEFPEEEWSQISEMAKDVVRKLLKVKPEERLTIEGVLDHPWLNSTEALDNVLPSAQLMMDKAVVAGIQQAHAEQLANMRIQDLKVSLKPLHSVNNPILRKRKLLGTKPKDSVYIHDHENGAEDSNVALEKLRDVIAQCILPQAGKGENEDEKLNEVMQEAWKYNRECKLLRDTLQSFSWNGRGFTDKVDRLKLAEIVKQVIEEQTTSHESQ

[9] = molecular target: cAMP-dependent protein kinase (PKA) (Homo sapiens, UniProt P22694+P17612+P22612); assay: Inhibitory activity against Protein kinase A (Histone); assay type: protein assay
[10] = molecular target: Tyrosine-protein kinase Blk (Homo sapiens) (UniProt P51451); assay: Inhibition of B lymphoid tyrosine kinase at 100 nM; parameters: scale not given: the % may be the effect or the level left; method in brief: as §1
Tyrosine-protein kinase Blk (Homo sapiens), sequence (P51451 2-505 limits assumed): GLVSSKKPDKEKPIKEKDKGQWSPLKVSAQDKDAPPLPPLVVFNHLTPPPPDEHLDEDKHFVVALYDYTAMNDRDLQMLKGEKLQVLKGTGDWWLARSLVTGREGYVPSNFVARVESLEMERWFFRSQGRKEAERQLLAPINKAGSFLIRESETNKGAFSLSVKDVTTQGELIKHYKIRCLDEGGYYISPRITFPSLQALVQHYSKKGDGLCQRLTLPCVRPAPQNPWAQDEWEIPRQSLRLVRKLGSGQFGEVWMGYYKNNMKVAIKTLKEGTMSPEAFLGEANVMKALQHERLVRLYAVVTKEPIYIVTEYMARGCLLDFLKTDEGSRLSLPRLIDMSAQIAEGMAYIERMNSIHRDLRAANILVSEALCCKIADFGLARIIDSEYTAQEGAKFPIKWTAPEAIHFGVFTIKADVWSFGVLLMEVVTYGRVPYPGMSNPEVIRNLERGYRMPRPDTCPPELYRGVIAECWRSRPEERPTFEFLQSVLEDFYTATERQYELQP

[11] = molecular target: Cyclin-dependent kinase 4 (Homo sapiens) (UniProt P11802); assay: Inhibition of Rb phosphorylation at the CDK4 specific Ser780 residue (3 fold increase over control) after 24 hr incubation in HCT116 cells; assay type: functional, cell-based; conditions: HCT-116, concentration not given here
Cyclin-dependent kinase 4 (Homo sapiens), sequence (P11802 whole entry): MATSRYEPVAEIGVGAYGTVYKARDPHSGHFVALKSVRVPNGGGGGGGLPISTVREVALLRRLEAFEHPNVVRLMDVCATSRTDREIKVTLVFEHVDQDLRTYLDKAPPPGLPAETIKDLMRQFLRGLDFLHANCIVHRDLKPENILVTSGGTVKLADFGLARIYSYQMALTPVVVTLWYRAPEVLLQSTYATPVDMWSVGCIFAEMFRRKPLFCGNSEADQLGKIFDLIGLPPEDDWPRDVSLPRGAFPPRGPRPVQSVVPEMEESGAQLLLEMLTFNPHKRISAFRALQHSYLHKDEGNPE

[12] = molecular target: Mitogen-activated protein kinase 10 (Homo sapiens) (UniProt P53779); assay: Inhibition of c-Jun N-terminal kinase 3 at 500 nM; parameters: scale not given: the % may be the effect or the level left; method in brief: as §2
[13] = molecular target: MAP kinase-activated protein kinase 2 (Homo sapiens) (UniProt P49137); assay: Inhibition of mitogen-activated protein kinase-activated protein kinase 2 at 500 nM; parameters: scale not given: the % may be the effect or the level left; method in brief: as §2
[14] = molecular target: Rho-associated protein kinase 2 (Homo sapiens) (UniProt O75116); assay: Inhibition of Protein kinase ROCK2 at 100 nM; parameters: scale not given: the % may be the effect or the level left; method in brief: as §2
[15] = molecular target: Tyrosine-protein kinase Lyn (Homo sapiens) (UniProt P07948); assay: Inhibition of Protein tyrosine kinase Lyn at 100 nM; parameters: scale not given: the % may be the effect or the level left
[16] = molecular target: T1, Cyclin-dependent kinase 4/cyclin D1 (Homo sapiens, UniProt P11802); assay: Inhibitory activity against Cyclin D1-cyclin-dependent kinase 4 in enzymatic assay by measuring phosphorylation of RbING; assay type: protein-complex assay
T1 sequence (P11802 whole entry): as above
T1 sequence (P24385 whole entry, further chain): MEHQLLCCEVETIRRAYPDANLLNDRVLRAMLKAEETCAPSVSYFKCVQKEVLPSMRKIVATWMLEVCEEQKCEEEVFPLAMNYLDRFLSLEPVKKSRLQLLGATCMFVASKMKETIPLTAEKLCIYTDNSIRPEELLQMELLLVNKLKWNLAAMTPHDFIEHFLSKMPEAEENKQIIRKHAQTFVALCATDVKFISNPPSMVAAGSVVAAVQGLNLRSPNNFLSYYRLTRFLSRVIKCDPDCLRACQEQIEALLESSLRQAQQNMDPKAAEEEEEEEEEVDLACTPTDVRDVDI

[17] = molecular target: T1, Cyclin-dependent kinase 4/cyclin D1; assay: Inhibitory activity against Cyclin D1-cyclin-dependent kinase 4 in enzymatic assay by measuring phosphorylation of Rb21; assay type: protein-complex assay
[18] = molecular target: Mitogen-activated protein kinase 1 (Homo sapiens) (UniProt P28482); assay: Inhibition of Mitogen-activated protein kinase 2 at 500 nM; parameters: scale not given: the % may be the effect or the level left; method in brief: as §1
[19] = molecular target: Dual specificity mitogen-activated protein kinase kinase 6 (Homo sapiens) (UniProt P52564); assay: Inhibition of mitogen-activated protein kinase kinase 6 at 100 nM; parameters: scale not given: the % may be the effect or the level left; method in brief: as §2
Dual specificity mitogen-activated protein kinase kinase 6 (Homo sapiens), sequence (P52564 whole entry): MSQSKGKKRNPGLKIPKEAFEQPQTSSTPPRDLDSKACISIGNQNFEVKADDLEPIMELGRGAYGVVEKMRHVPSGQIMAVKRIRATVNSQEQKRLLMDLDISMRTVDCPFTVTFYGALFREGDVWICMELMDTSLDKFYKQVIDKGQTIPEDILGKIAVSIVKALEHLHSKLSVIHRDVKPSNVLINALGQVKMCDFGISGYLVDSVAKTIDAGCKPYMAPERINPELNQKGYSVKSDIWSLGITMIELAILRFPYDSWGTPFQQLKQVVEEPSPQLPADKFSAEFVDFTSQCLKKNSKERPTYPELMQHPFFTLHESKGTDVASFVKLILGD

[20] = molecular target: T2, Casein kinase I (Homo sapiens) (UniProt Q9HCP0+P78368+P48730+P49674+P48729); assay: Inhibition of CK1 kinase at 100 nM; assay type: protein assay; parameters: scale not given: the % may be the effect or the level left; method in brief: as §1
[21] = molecular target: Cyclin-dependent kinase 5/CDK5 activator 1 (Homo sapiens) (UniProt Q00535+Q15078); assay: Inhibition of Cyclin-dependent kinase 5-p35nck5a at 500 nM; assay type: protein-complex assay; parameters: scale not given: the % may be the effect or the level left; method in brief: as §1
[22] = molecular target: Cyclin-dependent kinase 4 (Homo sapiens) (UniProt P11802); assay: Inhibition of Rb phosphorylation at the CDK4 specific Ser780 residue (1 fold increase over control) after 24 hr incubation in HCT116 cells; assay type: functional, cell-based; conditions: HCT-116, concentration not given here
[23] = molecular target: Serine/threonine-protein kinase Chk2 (Homo sapiens) (UniProt O96017); assay: Inhibition of Serine/threonine-protein kinase Chk2 at 100 nM; parameters: scale not given: the % may be the effect or the level left; method in brief: as §2
[24] = molecular target: Tyrosine-protein kinase CSK (Homo sapiens) (UniProt P41240); assay: Inhibition of Tyrosine-protein kinase CSK at 100 nM; parameters: scale not given: the % may be the effect or the level left; method in brief: as §2
[25] = molecular target: Dual specificity mitogen-activated protein kinase kinase 7 (Homo sapiens) (UniProt O14733); assay: Inhibition of MKK7-beta kinase at 100 nM; parameters: scale not given: the % may be the effect or the level left; method in brief: as §1
[26] = molecular target: CDK3/cyclin E (Homo sapiens) (UniProt P24864+O96020+Q00526); assay: Inhibition of Cyclin E-cyclin-dependent kinase 3 at 100 nM; assay type: protein-complex assay; parameters: scale not given: the % may be the effect or the level left; method in brief: as §1
CDK3/cyclin E (Homo sapiens), sequence (O96020 whole entry, looked up): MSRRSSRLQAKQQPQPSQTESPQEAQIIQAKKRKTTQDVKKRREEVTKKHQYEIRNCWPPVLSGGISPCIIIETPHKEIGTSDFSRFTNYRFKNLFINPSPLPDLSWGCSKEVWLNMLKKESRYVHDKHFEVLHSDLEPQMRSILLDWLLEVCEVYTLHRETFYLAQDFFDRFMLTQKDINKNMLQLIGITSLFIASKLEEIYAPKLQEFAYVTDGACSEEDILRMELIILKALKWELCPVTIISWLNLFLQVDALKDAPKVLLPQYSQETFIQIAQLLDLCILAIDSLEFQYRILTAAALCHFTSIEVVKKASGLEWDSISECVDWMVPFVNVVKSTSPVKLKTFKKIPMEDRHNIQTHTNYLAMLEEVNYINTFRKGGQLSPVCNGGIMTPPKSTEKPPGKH
CDK3/cyclin E (Homo sapiens), sequence (P24864 whole entry, looked up): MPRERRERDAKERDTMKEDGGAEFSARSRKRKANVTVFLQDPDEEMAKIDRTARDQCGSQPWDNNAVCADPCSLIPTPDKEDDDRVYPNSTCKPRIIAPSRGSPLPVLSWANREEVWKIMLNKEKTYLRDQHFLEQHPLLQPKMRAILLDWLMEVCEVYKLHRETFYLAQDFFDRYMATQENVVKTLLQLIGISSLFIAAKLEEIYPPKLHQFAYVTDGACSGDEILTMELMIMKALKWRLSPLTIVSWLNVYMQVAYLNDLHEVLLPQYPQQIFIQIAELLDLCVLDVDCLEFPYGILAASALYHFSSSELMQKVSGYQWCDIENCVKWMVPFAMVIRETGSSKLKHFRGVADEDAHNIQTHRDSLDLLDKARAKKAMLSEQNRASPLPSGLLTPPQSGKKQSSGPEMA
CDK3/cyclin E (Homo sapiens), sequence (Q00526 whole entry, looked up): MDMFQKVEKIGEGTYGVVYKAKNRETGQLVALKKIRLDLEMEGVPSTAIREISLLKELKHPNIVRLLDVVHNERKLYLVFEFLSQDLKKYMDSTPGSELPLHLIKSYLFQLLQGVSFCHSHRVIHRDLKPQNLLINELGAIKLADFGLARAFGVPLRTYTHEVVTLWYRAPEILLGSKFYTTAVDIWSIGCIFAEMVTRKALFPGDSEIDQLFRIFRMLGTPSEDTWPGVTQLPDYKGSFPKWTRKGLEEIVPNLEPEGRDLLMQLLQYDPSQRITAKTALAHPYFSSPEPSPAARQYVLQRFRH

[27] = molecular target: Inhibitor of nuclear factor kappa-B kinase subunit beta (Homo sapiens) (UniProt O14920); assay: Inhibition of I-kappa-B-kinase beta at 100 nM; parameters: scale not given: the % may be the effect or the level left; method in brief: as §1
[28] = molecular target: Dual specificity mitogen-activated protein kinase kinase 6 (Homo sapiens) (UniProt P52564); assay: Inhibition of mitogen-activated protein kinase kinase 6 at 500 nM; parameters: scale not given: the % may be the effect or the level left; method in brief: as §2
[29] = molecular target: Cyclin-dependent kinase 2/cyclin E (Homo sapiens, UniProt P24941); assay: Inhibitory activity against Cyclin E-cyclin-dependent kinase 2 in enzymatic assay by measuring phosphorylation of RbING; assay type: protein-complex assay
[30] = molecular target: 3-phosphoinositide-dependent protein kinase 1 (Homo sapiens) (UniProt O15530); assay: Inhibition of PDK1 kinase at 500 nM; parameters: scale not given: the % may be the effect or the level left; method in brief: as §1
[31] = molecular target: RAF proto-oncogene serine/threonine-protein kinase (Homo sapiens) (UniProt P04049); assay: Inhibition of RAF proto-oncogene serine/threonine-protein kinase at 100 nM; parameters: scale not given: the % may be the effect or the level left; method in brief: as §2
[32] = molecular target: Tyrosine-protein kinase SYK (Homo sapiens) (UniProt P43405); assay: Inhibition of Syk protein tyrosine kinase at 100 nM; parameters: scale not given: the % may be the effect or the level left; method in brief: as §2
[33] = molecular target: Casein kinase II (Homo sapiens) (UniProt P67870+P68400+P19784); assay: Inhibition of CK2 kinase at 500 nM; assay type: protein-complex assay; parameters: scale not given: the % may be the effect or the level left; method in brief: as §1
[34] = molecular target: Protein kinase C gamma type (Homo sapiens) (UniProt P05129); assay: Inhibition of Protein kinase C gamma at 100 nM; parameters: scale not given: the % may be the effect or the level left; method in brief: as §1
[35] = molecular target: Tyrosine-protein kinase ZAP-70 (Homo sapiens) (UniProt P43403); assay: Inhibition of Zeta-chain (TCR) associated protein kinase 70 kDa (ZAP70) at 100 nM; parameters: scale not given: the % may be the effect or the level left; method in brief: as §2
[36] = molecular target: Mitogen-activated protein kinase 12 (Homo sapiens) (UniProt P53778); assay: Inhibition of Stress activated protein kinase 3 at 100 nM; parameters: scale not given: the % may be the effect or the level left; method in brief: as §2
TGF-beta receptor type-2 = TGF-beta receptor type-2 (Homo sapiens, UniProt P37173); assay: Inhibition of TGF-beta type II receptor
TGF-beta receptor type-2, sequence (P37173 whole entry): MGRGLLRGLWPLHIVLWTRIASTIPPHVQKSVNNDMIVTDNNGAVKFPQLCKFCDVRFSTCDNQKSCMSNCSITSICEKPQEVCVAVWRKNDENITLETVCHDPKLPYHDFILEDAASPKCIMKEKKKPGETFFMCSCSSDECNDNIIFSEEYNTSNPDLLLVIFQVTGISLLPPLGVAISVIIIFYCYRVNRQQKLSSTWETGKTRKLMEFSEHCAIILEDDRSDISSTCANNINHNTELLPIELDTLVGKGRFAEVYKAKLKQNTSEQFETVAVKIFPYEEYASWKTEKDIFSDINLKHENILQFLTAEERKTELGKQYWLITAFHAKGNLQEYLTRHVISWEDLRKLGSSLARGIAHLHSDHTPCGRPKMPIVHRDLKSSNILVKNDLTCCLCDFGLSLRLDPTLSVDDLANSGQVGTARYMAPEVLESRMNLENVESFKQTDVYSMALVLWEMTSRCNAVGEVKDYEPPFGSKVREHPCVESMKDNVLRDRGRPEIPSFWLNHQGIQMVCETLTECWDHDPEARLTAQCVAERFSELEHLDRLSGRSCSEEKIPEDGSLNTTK

[37] = molecular target: Glycogen synthase kinase-3 beta (Homo sapiens, UniProt P49841); assay: Inhibition of Glycogen synthase kinase-3 beta
[38] = molecular target: Mitogen-activated protein kinase 8 (Homo sapiens) (UniProt P45983); assay: Inhibition of c-Jun N-terminal kinase 1-alpha 1 at 100 nM; parameters: scale not given: the % may be the effect or the level left; method in brief: as §2
Mitogen-activated protein kinase 8 (Homo sapiens), sequence (P45983 whole entry): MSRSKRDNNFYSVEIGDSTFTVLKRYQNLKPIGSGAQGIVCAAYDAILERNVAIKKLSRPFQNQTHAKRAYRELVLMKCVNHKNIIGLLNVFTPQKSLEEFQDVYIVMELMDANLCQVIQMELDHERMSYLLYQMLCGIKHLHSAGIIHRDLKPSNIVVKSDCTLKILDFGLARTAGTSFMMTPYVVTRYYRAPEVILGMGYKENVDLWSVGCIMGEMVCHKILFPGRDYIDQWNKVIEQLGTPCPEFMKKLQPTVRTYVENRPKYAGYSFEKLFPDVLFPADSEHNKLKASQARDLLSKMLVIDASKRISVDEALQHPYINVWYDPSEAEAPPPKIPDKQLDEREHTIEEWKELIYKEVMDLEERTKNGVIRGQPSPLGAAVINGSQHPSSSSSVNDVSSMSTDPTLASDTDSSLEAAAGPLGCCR

[39] = molecular target: T2, Casein kinase I (Homo sapiens); assay: Inhibition of CK1 kinase at 500 nM; assay type: protein assay; parameters: scale not given: the % may be the effect or the level left; method in brief: as §1
[40] = molecular target: Calcium/calmodulin-dependent protein kinase type IV (Homo sapiens) (UniProt Q16566); assay: Inhibition of Calcium/calmodulin-dependent protein kinase type IV at 100 nM; parameters: scale not given: the % may be the effect or the level left; method in brief: as §1

**Q.** With `Cn1ccc2ccc3c4[nH]c5c(CCCN[C@H]6CC[C@H](O)CC6)cccc5c4c4c(c3c21)C(=O)NC4=O` as the compound, how does the Control [1] read?
**A.** 95%

**Q.** What about the Control [2] of the same compound?
**A.** 68%

**Q.** What about the Control [3] of the same compound?
**A.** 100%

**Q.** And the Control [4]?
**A.** 58%

**Q.** And the IC50 [5]?
**A.** 5480 nM

**Q.** What about the Control [6] of the same compound?
**A.** 42%

**Q.** What about the Control [7] of the same compound?
**A.** 59%

**Q.** And the Control [8]?
**A.** 86%

**Q.** What about the IC50 [9] of the same compound?
**A.** 2930 nM

**Q.** What about the Control [10] of the same compound?
**A.** 74%

**Q.** What about the inhibition [11] of the same compound?
**A.** 83%

**Q.** What about the Control [12] of the same compound?
**A.** 97%

**Q.** What about the Control [13] of the same compound?
**A.** 104%

**Q.** What about the Control [14] of the same compound?
**A.** 90%

**Q.** And the Control [15]?
**A.** 78%

**Q.** What about the IC50 [16] of the same compound?
**A.** 49 nM

**Q.** What about the IC50 [17] of the same compound?
**A.** 19 nM

**Q.** And the Control [18]?
**A.** 90%

**Q.** What about the Control [19] of the same compound?
**A.** 100%

**Q.** And the Control [20]?
**A.** 98%

**Q.** And the Control [21]?
**A.** 62%

**Q.** What about the inhibition [22] of the same compound?
**A.** 45%

**Q.** What about the Control [23] of the same compound?
**A.** 84%

**Q.** And the Control [24]?
**A.** 104%

**Q.** And the Control [25]?
**A.** 86%

**Q.** And the Control [26]?
**A.** 89%

**Q.** And the Control [27]?
**A.** 120%

**Q.** And the Control [28]?
**A.** 98%

**Q.** What about the IC50 [29] of the same compound?
**A.** 1030 nM

**Q.** What about the Control [30] of the same compound?
**A.** 65%

**Q.** And the Control [31]?
**A.** 112%

**Q.** And the Control [32]?
**A.** 94%

**Q.** And the Control [33]?
**A.** 94%

**Q.** What about the Control [34] of the same compound?
**A.** 105%

**Q.** What about the Control [35] of the same compound?
**A.** 134%

**Q.** What about the Control [36] of the same compound?
**A.** 107%

**Q.** And the IC50 (TGF-beta receptor type-2)?
**A.** > 20000 nM

**Q.** And the IC50 [37]?
**A.** > 20000 nM

**Q.** What about the Control [38] of the same compound?
**A.** 99%

**Q.** What about the Control [39] of the same compound?
**A.** 89%

**Q.** And the Control [40]?
**A.** 108%
